Measurements from ChEMBL document CHEMBL4219167, “Disulfiram-based disulfides as narrow-spectrum antibacterial agents” (Bioorg Med Chem Lett, 2018).
Converted amounts (≈) assume the structure as drawn.

What was measured:
Staphylococcus aureus [1] = assay: Antibacterial activity against methicillin-resistant Staphylococcus aureus COL after 20 hrs by broth microdilution assay; format: functional
Staphylococcus aureus [2] = assay: Antibacterial activity against vancomycin-intermediate resistant Staphylococcus aureus AR-217 after 20 hrs by broth microdilution assay; format: functional; settings: AR-217, 20 h
Staphylococcus aureus [3] = assay: Antibacterial activity against vancomycin-resistant Staphylococcus aureus HIP14300 after 20 hrs by broth microdilution assay; format: functional; settings: HIP14300, 20 h
[4] = tested on: Staphylococcus epidermidis; assay: Antibacterial activity against vancomycin-intermediate resistant Staphylococcus epidermidis NRS6 after 20 hrs by broth microdilution assay; format: functional; settings: NRS6, 20 h
Streptococcus pyogenes = assay: Antibacterial activity against Streptococcus pyogenes H293 after 20 hrs by broth microdilution assay; format: functional; settings: H293, 20 h
Streptococcus agalactiae = assay: Antibacterial activity against Streptococcus agalactiae SGBS005 after 20 hrs by broth microdilution assay; format: functional; settings: SGBS005, 20 h
Streptococcus pneumoniae = assay: Antibacterial activity against Streptococcus pneumoniae TCH8431 after 20 hrs by broth microdilution assay; format: functional; settings: TCH8431, 20 h
Enterococcus faecium = assay: Antibacterial activity against vancomycin-resistant Enterococcus faecium ATCC 700221 after 20 hrs by broth microdilution assay; format: functional; settings: ATCC 700221, 20 h
Outline: (§1)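 Brain heart infusion broth at 37°C; E. faecium under 5% CO2. Cells at 0.5 McFarland are diluted 1:100 and exposed to serial dilutions (DMSO stocks 1 mM or 1 mg/mL; controls in water).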

Bacillus anthracis [5] = assay: Antibacterial activity against Bacillus anthracis Ames 35 after 20 hrs by broth microdilution assay; format: functional; settings: Ames 35, 20 h
Bacillus anthracis [6] = assay: Antibacterial activity against Bacillus anthracis Sterne 34F2 after 20 hrs by broth microdilution assay; format: functional; settings: Sterne 34F2, 20 h
Bacillus anthracis [7] = assay: Antibacterial activity against Bacillus anthracis UM23-1 after 20 hrs by broth microdilution assay; format: functional; settings: UM23-1, 20 h
Bacillus anthracis [8] = assay: Antibacterial activity against Bacillus anthracis Weybridge after 20 hrs by broth microdilution assay; format: functional
Francisella tularensis = assay: Antibacterial activity against Francisella tularensis Utah 112 after 20 hrs by broth microdilution assay; format: functional; settings: Utah 112, 20 h
Yersinia pestis [9] = assay: Antibacterial activity against Yersinia pestis Kim D2 after 20 hrs by broth microdilution assay; format: functional; settings: Kim D2, 20 h
Yersinia pestis [10] = assay: Antibacterial activity against Yersinia pestis Kuma D7 after 20 hrs by broth microdilution assay; format: functional; settings: Kuma D7, 20 h
Bacillus cereus = assay: Antibacterial activity against Bacillus cereus Gibson 971 after 20 hrs by broth microdilution assay; format: functional; settings: Gibson 971, 20 h
Corynebacterium striatum = assay: Antibacterial activity against Corynebacterium striatum FS-1 after 20 hrs by broth microdilution assay; format: functional; settings: FS-1, 20 h
Listeria monocytogenes = assay: Antibacterial activity against Listeria monocytogenes Gibson after 20 hrs by broth microdilution assay; format: functional; outline: as §1
Micrococcus luteus = assay: Antibacterial activity against Micrococcus luteus SK58 after 20 hrs by broth microdilution assay; format: functional; settings: SK58, 20 h
Rhodococcus erythropolis = assay: Antibacterial activity against Rhodococcus erythropolis SK121 after 20 hrs by broth microdilution assay; format: functional; settings: SK121, 20 h
Outline: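 R. erythropolis grown in brain heart infusion broth at 30°C. A 0.5 McFarland suspension diluted 1:100 is treated with serial dilutions from 1 mM or 1 mg/mL DMSO stocks; control antibiotics are in water.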

Acinetobacter baumannii = assay: Antibacterial activity against Acinetobacter baumannii AB5075 after 20 hrs by broth microdilution assay; format: functional; settings: AB5075, 20 h
Brucella neotomae = assay: Antibacterial activity against Brucella neotomae 5K33 after 20 hrs by broth microdilution assay; format: functional; settings: 5K33, 20 h
Burkholderia multivorans = assay: Antibacterial activity against Burkholderia multivorans CF2 after 20 hrs by broth microdilution assay; format: functional; settings: CF2, 20 h
Outline: (§2)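 Medium is tryptic soy broth, 37°C. Overnight culture is adjusted to 0.5 McFarland, diluted 1:100 and exposed to serial dilutions (test agents from 1 mM or 1 mg/mL DMSO stocks; control antibiotics in water). Incubation lasts 20 h. MIC is the lowest concentration with no visible growth.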

Burkholderia cepacia = assay: Antibacterial activity against Burkholderia cepacia UCB 717 after 20 hrs by broth microdilution assay; format: functional; settings: UCB 717, 20 h; outline: as §2
Citrobacter freundii = assay: Antibacterial activity against Citrobacter freundii 4_7_47CFAA after 20 hrs by broth microdilution assay; format: functional
Outline: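 Brucella broth, 37°C, 5% CO2. Inoculum is 0.5 McFarland diluted 1:100, with serial drug dilutions from DMSO stocks (1 mM or 1 mg/mL) and control antibiotics in water.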

Escherichia coli = assay: Antibacterial activity against Escherichia coli DC10B after 20 hrs by broth microdilution assay; format: functional; outline: as §2
Klebsiella pneumoniae = assay: Antibacterial activity against Klebsiella pneumoniae 700603 after 20 hrs by broth microdilution assay; format: functional; settings: Klebsiella pneumoniae, 700603, 20 h; outline: as §2
Proteus mirabilis = assay: Antibacterial activity against Proteus mirabilis HM-752 after 20 hrs by broth microdilution assay; format: functional; settings: HM-752, 20 h; outline: as §2
Pseudomonas aeruginosa = assay: Antibacterial activity against Pseudomonas aeruginosa ATCC 15442 after 20 hrs by broth microdilution assay; format: functional; settings: ATCC 15442, 20 h; outline: as §2
Salmonella typhi = assay: Antibacterial activity against Salmonella typhi Ty2 after 20 hrs by Todd Hewitt broth broth microdilution method; format: functional, Salmonella enterica subsp. enterica serovar Typhi str. Ty2; settings: Salmonella enterica
Yersinia enterocolitica = assay: Antibacterial activity against Yersinia enterocolitica WA-314 after 20 hrs by broth microdilution assay; format: functional; settings: WA-314, 20 h
Outline: (§3)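 Yersinia cultured in tryptic soy broth at 28°C. A 0.5 McFarland suspension diluted 1:100 receives serial dilutions of agents from 1 mM or 1 mg/mL DMSO stocks; control antibiotics are in water.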

Shigella dysenteriae = assay: Antibacterial activity against Shigella dysenteriae Newcastle 1934 after 20 hrs by broth microdilution assay; format: functional; settings: Newcastle 1934, 20 h; outline: as §2
Vibrio cholerae = assay: Antibacterial activity against Vibrio cholerae TS D4 after 20 hrs by Todd Hewitt broth broth microdilution method; format: functional; settings: TS D4, 20 h
[11] = tested on: Yersinia pseudotuberculosis; assay: Antibacterial activity against Yersinia pseudotuberculosis P61 after 20 hrs by broth microdilution assay; format: functional; settings: P61, 20 h; outline: as §3

Compound	MIC (Staphylococcus aureus [1]) [µM]	MIC (Staphylococcus aureus [2]) [µM]	MIC (Staphylococcus aureus [3]) [µM]	MIC [4] [µM]	MIC (Streptococcus pyogenes) [µM]	MIC (Streptococcus agalactiae) [µM]	MIC (Streptococcus pneumoniae) [µM]	MIC (Enterococcus faecium) [µM]	MIC (Bacillus anthracis [5]) [µM]	MIC (Bacillus anthracis [6]) [µM]	MIC (Bacillus anthracis [7]) [µM]	MIC (Bacillus anthracis [8]) [µM]	MIC (Francisella tularensis) [µM]	MIC (Yersinia pestis [9]) [µM]	MIC (Yersinia pestis [10]) [µM]	MIC (Bacillus cereus) [µM]	MIC (Corynebacterium striatum) [µM]	MIC (Listeria monocytogenes) [µM]	MIC (Micrococcus luteus) [µM]	MIC (Rhodococcus erythropolis) [µM]	other results
CCSSC(=S)N(CC)CC	16 (≈ 3.35 µg/mL)	8 (≈ 1.68 µg/mL)	16 (≈ 3.35 µg/mL)	32 (≈ 6.7 µg/mL)	32 (≈ 6.7 µg/mL)	> 32	> 32	> 32													
CCN(CC)C(=S)SSc1ccccc1	32 (≈ 8.24 µg/mL)	16 (≈ 4.12 µg/mL)	16 (≈ 4.12 µg/mL)	16 (≈ 4.12 µg/mL)	> 32	> 32	> 32	> 32													
CCN(CC)C(=S)SSCC(C)C	> 32	> 32	> 32	> 32	32 (≈ 7.6 µg/mL)	> 32	> 32	> 32													
CCCCCSSC(=S)N(CC)CC	16 (≈ 4.02 µg/mL)	8 (≈ 2.01 µg/mL)	16 (≈ 4.02 µg/mL)	8 (≈ 2.01 µg/mL)	> 32	> 32	> 32	> 32	4 (≈ 1.01 µg/mL)	4 (≈ 1.01 µg/mL)	4 (≈ 1.01 µg/mL)	8 (≈ 2.01 µg/mL)	32 (≈ 8.05 µg/mL)	32 (≈ 8.05 µg/mL)	32 (≈ 8.05 µg/mL)	1 (≈ 0.251 µg/mL)	32 (≈ 8.05 µg/mL)	8 (≈ 2.01 µg/mL)	16 (≈ 4.02 µg/mL)	16 (≈ 4.02 µg/mL)	MIC (Acinetobacter baumannii): > 32 µM; MIC (Brucella neotomae): 32 µM (≈ 8.05 µg/mL); MIC (Burkholderia multivorans): > 32 µM; MIC (Burkholderia cepacia): > 32 µM; MIC (Citrobacter freundii): > 32 µM; MIC (Escherichia coli): > 32 µM; MIC (Klebsiella pneumoniae): > 32 µM; MIC (Proteus mirabilis): > 32 µM; MIC (Pseudomonas aeruginosa): > 32 µM; MIC (Salmonella typhi): > 32 µM; MIC (Yersinia enterocolitica): > 32 µM; MIC (Shigella dysenteriae): > 32 µM; MIC (Vibrio cholerae): > 32 µM; MIC [11]: > 32 µM
CCN(CC)C(=S)SSC1CCCC1	32 (≈ 7.98 µg/mL)	16 (≈ 3.99 µg/mL)	32 (≈ 7.98 µg/mL)	32 (≈ 7.98 µg/mL)	32 (≈ 7.98 µg/mL)	> 32	> 32	> 32													
CCCCCCCSSC(=S)N(CC)CC	4 (≈ 1.12 µg/mL)	2 (≈ 0.559 µg/mL)	4 (≈ 1.12 µg/mL)	4 (≈ 1.12 µg/mL)	16 (≈ 4.47 µg/mL)	> 32	32 (≈ 8.95 µg/mL)	8 (≈ 2.24 µg/mL)	4 (≈ 1.12 µg/mL)	2 (≈ 0.559 µg/mL)	1 (≈ 0.28 µg/mL)	2 (≈ 0.559 µg/mL)	16 (≈ 4.47 µg/mL)	32 (≈ 8.95 µg/mL)	32 (≈ 8.95 µg/mL)	1 (≈ 0.28 µg/mL)	16 (≈ 4.47 µg/mL)	4 (≈ 1.12 µg/mL)	16 (≈ 4.47 µg/mL)	16 (≈ 4.47 µg/mL)	MIC (Acinetobacter baumannii): > 32 µM; MIC (Brucella neotomae): > 32 µM; MIC (Burkholderia multivorans): > 32 µM; MIC (Burkholderia cepacia): > 32 µM; MIC (Citrobacter freundii): > 32 µM; MIC (Escherichia coli): > 32 µM; MIC (Klebsiella pneumoniae): > 32 µM; MIC (Proteus mirabilis): > 32 µM; MIC (Pseudomonas aeruginosa): > 32 µM; MIC (Salmonella typhi): > 32 µM; MIC (Yersinia enterocolitica): > 32 µM; MIC (Shigella dysenteriae): > 32 µM; MIC (Vibrio cholerae): > 32 µM; MIC [11]: > 32 µM
CCN(CC)C(=S)SSCc1ccccc1	8 (≈ 2.17 µg/mL)	2 (≈ 0.543 µg/mL)	8 (≈ 2.17 µg/mL)	8 (≈ 2.17 µg/mL)	> 32	> 32	> 32	32 (≈ 8.69 µg/mL)	4 (≈ 1.09 µg/mL)	4 (≈ 1.09 µg/mL)	2 (≈ 0.543 µg/mL)	4 (≈ 1.09 µg/mL)	32 (≈ 8.69 µg/mL)	16 (≈ 4.34 µg/mL)	32 (≈ 8.69 µg/mL)	2 (≈ 0.543 µg/mL)	32 (≈ 8.69 µg/mL)	8 (≈ 2.17 µg/mL)	16 (≈ 4.34 µg/mL)	16 (≈ 4.34 µg/mL)	MIC (Acinetobacter baumannii): > 32 µM; MIC (Brucella neotomae): 32 µM (≈ 8.69 µg/mL); MIC (Burkholderia multivorans): 32 µM (≈ 8.69 µg/mL); MIC (Burkholderia cepacia): > 32 µM; MIC (Citrobacter freundii): > 32 µM; MIC (Escherichia coli): > 32 µM; MIC (Klebsiella pneumoniae): > 32 µM; MIC (Proteus mirabilis): > 32 µM; MIC (Pseudomonas aeruginosa): > 32 µM; MIC (Salmonella typhi): > 32 µM; MIC (Yersinia enterocolitica): > 32 µM; MIC (Shigella dysenteriae): > 32 µM; MIC (Vibrio cholerae): > 32 µM; MIC [11]: > 32 µM
